Experimental data from PMC9064907 (RSC Advances, 2019).
Like-named read-outs stand apart in the source and are kept apart here.

What was measured:
[1] = tested on: HCT-116 (human colorectal carcinoma); assay: MTT cytotoxicity assay, HCT-116; assay type: cell-based; details: for IC50: read-out: IC50 (µM) ± SD HCT-116; for Therapeutic index (TI) HCT-116: TI = IC50 against normal cells (RPE-1)/IC50 against cancer cells (HCT-116)
Summary of the method: (§1)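 Cells were kept in DMEM with 10% heat-inactivated FBS and penicillin/streptomycin at 37 °C under 5% CO2. MTT (2.5 mg mL−1) was added for 4 h, formazan dissolved in DMSO and A570 read. Viability is % of untreated control. Triplicates were repeated on three days; mean ± SD; IC50 by probit analysis.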

[2] = tested on: MCF-7 (human breast adenocarcinoma); assay: MTT cytotoxicity assay, MCF-7; assay type: cell-based; details: for IC50: read-out: IC50 (µM) ± SD MCF-7; for Therapeutic index (TI) MCF-7: TI = IC50 against normal cells (RPE-1)/IC50 against cancer cells (MCF-7)
Summary of the method: as §1

[3] = tested on: RPE-1 (human normal Retina pigmented epithelium); assay: MTT cytotoxicity assay, RPE-1 normal cells; assay type: cell-based; details: read-out: IC50 (µM) ± SD RPE-1
Summary of the method: as §1

[4] = tested on: MCF-7 cells; assay: Apoptosis quantification by flow cytometry; assay type: cell-based, human; details: MCF-7, treated at IC50 (2: 18.7 µM; 14: 15.6 µM), 24 h; for apoptosis percentage, early apoptosis: control 1.84 ± 0.63; for apoptosis percentage, late apoptosis: control 2.94 ± 0.5%
[5] = tested on: MCF-7 cells; assay: Apoptosis detection by fluorescent Hoechst 33258 staining; assay type: cell-based, human; details: MCF-7, treated at IC50 (2: 18.7 µM; 14: 15.6 µM), 24 h
[6] = MTT assay, 48 h, normal RPE-1 cells

| Structure (SMILES) | IC50 ([1]; Homo sapiens, HCT-116, 48 h) | Therapeutic index (TI) HCT-116 [1] | IC50 ([2]; Homo sapiens, MCF7, 48 h) | Therapeutic index (TI) MCF-7 [2] | IC50 ([3]; Homo sapiens, RPE-1, 48 h) | IC50 ([1]; MTT assay, 48 h, HCT-116) | IC50 ([2]; MTT assay, 48 h, MCF-7) | IC50 [3, 6] | apoptosis percentage, early apoptosis [4] | apoptosis percentage, late apoptosis [4] | Nuclear morphological changes (Hoechst 33258) [5] |
| --- | --- | --- | --- | --- | --- | --- | --- | --- | --- | --- | --- |
| COC(=O)c1ccc(-n2nc(SC)nc2N)cc1 [Compound 16, methyl 4-(5-amino-3-(methylthio)-1H-1,2,4-triazol-1-yl)benzoate] | 37.3 ± 6.1 µM | 1.0 | 23.4 ± 3.5 µM | 1.7 | 39.1 ± 9.9 µM |  |  |  |  |  |  |
| COc1ccc(O)c(/C=N/c2nc(Oc3ccccc3)nn2-c2ccc(C(=O)O)cc2)c1 [Compound 11, (E)-4-(5-((2-Hydroxy-5-methoxybenzylidene)amino)-3-phenoxy-1H-1,2,4-triazol-1-yl)benzoic acid] | 33.1 ± 4.4 µM | 1.8 | 27.5 ± 4.1 µM | 2.1 | 58.5 ± 10.7 µM |  |  |  |  |  |  |
| CSc1nc(NC(=S)NCc2ccccc2)n(-c2ccc(C(=O)O)cc2)n1 [Compound 13, 4-(3-(Methylthio)-5-(3-benzylylthioureido)-1H-1,2,4-triazol-1-yl)benzoic acid] |  | 2.1 |  | 2.7 |  | 30.1 ± 4.1 µM | 23.4 ± 4.6 µM | 63.9 ± 13.5 µM |  |  |  |
| Nc1nc(Oc2ccccc2)nn1-c1ccc(C(=O)O)cc1 [Compound 2, 4-(5-Amino-3-phenoxy-1H-1,2,4-triazol-1-yl)benzoic acid] | 25.7 ± 4.1 µM | 2.4 | 18.7 ± 3.5 µM | 3.3 | 61.2 ± 10.9 µM |  |  |  | 17.82 ± 1.30% | 24.91 ± 1.98% | DNA fragmentation and typical marks of apoptosis are evident |
| CSc1nc(N)n(-c2ccc(C(=O)O)cc2)n1 [Compound 1, 4-(5-Amino-3-(methylthio)-1H-1,2,4-triazol-1-yl)benzoic acid] | 41.8 ± 6.5 µM | 1.5 | 32.9 ± 5.3 µM | 1.9 | 61 ± 13.9 µM |  |  |  |  |  |  |
| COc1cc(/C=N/c2nc(SC)nn2-c2ccc(C(=O)O)cc2)ccc1O [Compound 7, (E)-4-(5-((4-Hydroxy-3-methoxybenzylidene)amino)-3-(methylthio)-1H-1,2,4-triazol-1-yl)benzoic acid] | 29.8 ± 4.2 µM | 2.1 | 29.4 ± 5.3 µM | 2.1 | 61.1 ± 12.5 µM |  |  |  |  |  |  |
| CS(=O)(=O)c1nc(N)n(-c2ccc(C(=O)O)cc2)n1 [Compound 17, 4-(5-amino-3-(methylsulfonyl)-1H-1,2,4-triazol-1-yl) benzoic acid] | 34.2 ± 5.2 µM | 1.4 | 21.9 ± 4.2 µM | 2.2 | 48.5 ± 9.8 µM |  |  |  |  |  |  |
| CSc1nc(/N=C/c2cc([N+](=O)[O-])ccc2O)n(-c2ccc(C(=O)O)cc2)n1 [Compound 5, (E)-4-(5-((2-Hydroxy-5-nitrobenzylidene)amino)-3-(methylthio)-1H-1,2,4-triazol-1-yl)benzoic acid] | 24 ± 4.5 µM | 2.5 | 20 ± 4.1 µM | 3.0 | 60.2 ± 12.8 µM |  |  |  |  |  |  |
| Cc1ccc(O)c(/C=N/c2nc(Oc3ccccc3)nn2-c2ccc(C(=O)O)cc2)c1 [Compound 10, (E)-4-(5-((2-Hydroxy-5-methylbenzylidene)amino)-3-phenoxy-1H-1,2,4-triazol-1-yl)benzoic acid] | 33.7 ± 5.2 µM | 2.2 | 30.3 ± 5.3 µM | 2.4 | 74 ± 16.5 µM |  |  |  |  |  |  |
| CSc1nc(NC(=S)NCCc2ccccc2)n(-c2ccc(C(=O)O)cc2)n1 [Compound 14, 4-(3-(Methylthio)-5-(3-phenethylthioureido)-1H-1,2,4-triazol-1-yl)benzoic acid] | 28.3 ± 5.2 µM | 1.6 | 15.6 ± 2.2 µM | 2.9 | 45.8 ± 8.9 µM |  |  |  | 29.11 ± 1.44% | 45.47 ± 2.10% | DNA fragmentation and typical marks of apoptosis are evident |
| O=C(O)c1ccc(-n2nc(Oc3ccccc3)nc2NC(=S)NCc2ccccc2)cc1 [Compound 15, 4-(5-(3-Benzylylthioureido)(3-phenoxy)-1H-1,2,4-triazol-1-yl)benzoic acid] |  | 3.8 |  | 3.8 |  | 23.9 ± 4.5 µM | 24 ± 4.3 µM | 91.6 ± 15.9 µM |  |  |  |
| COc1cccc2c1C(=O)c1c(O)c3c(c(O)c1C2=O)C[C@@](O)(C(=O)CO)C[C@@H]3O[C@H]1C[C@H](N)[C@H](O)[C@H](C)O1 [Doxorubicin, reference compound] | 22.6 ± 3.9 µM | 2.8 | 19.7 ± 3.1 µM | 3.3 | 64 ± 13.2 µM |  |  |  |  |  |  |
| O=C(O)c1ccc(-n2nc(Oc3ccccc3)nc2/N=C/c2cc([N+](=O)[O-])ccc2O)cc1 [Compound 12, (E)-4-(5-((2-Hydroxy-5-nitrobenzylidene)amino)-3-phenoxy-1H-1,2,4-triazol-1-yl)benzoic acid] | 26.8 ± 4.5 µM | 2.3 | 21.6 ± 3.1 µM | 2.9 | 62.8 ± 13.9 µM |  |  |  |  |  |  |
| CSc1nc(/N=C/c2cc(C)ccc2O)n(-c2ccc(C(=O)O)cc2)n1 [Compound 3, (E)-4-(5-((2-Hydroxy-5-methylbenzylidene)amino)-3-(methylthio)-1H-1,2,4-triazol-1-yl)benzoic acid] | 36 ± 6.1 µM | 1.2 | 23.9 ± 1.6 µM | 1.8 | 43.9 ± 10.5 µM |  |  |  |  |  |  |
| CSc1nc(/N=C/c2ccc(O)cc2)n(-c2ccc(C(=O)O)cc2)n1 [Compound 9, (E)-4-(5-((4-Hydroxybenzylidene)amino)-3-(methylthio)-1H-1,2,4-triazol-1-yl)benzoic acid] | 39.1 ± 5.6 µM | 1.7 | 34.8 ± 5.5 µM | 2.0 | 68 ± 16.7 µM |  |  |  |  |  |  |
| CSc1nc(/N=C/c2cccc(O)c2)n(-c2ccc(C(=O)O)cc2)n1 [Compound 8, (E)-4-(5-((3-Hydroxybenzylidene)amino)-3-(methylthio)-1H-1,2,4-triazol-1-yl)benzoic acid] | 34.6 ± 6.1 µM | 2.0 | 31.2 ± 5.6 µM | 2.2 | 70.1 ± 15.3 µM |  |  |  |  |  |  |
| CSc1nc(/N=C/c2cc(Br)ccc2O)n(-c2ccc(C(=O)O)cc2)n1 [Compound 6, (E)-4-(5-((5-Bromo-2-hydroxybenzylidene)amino)-3-(methylthio)-1H-1,2,4-triazol-1-yl)benzoic acid] | 37.6 ± 6.4 µM | 1.6 | 31.3 ± 5.1 µM | 1.9 | 59.4 ± 11.7 µM |  |  |  |  |  |  |
| COc1ccc(O)c(/C=N/c2nc(SC)nn2-c2ccc(C(=O)O)cc2)c1 [Compound 4, (E)-4-(5-((2-Hydroxy-5-methoxybenzylidene)amino)-3-(methylthio)-1H-1,2,4-triazol-1-yl)benzoic acid] | 35.2 ± 5.2 µM | 1.6 | 27.3 ± 4.2 µM | 2.0 | 55.3 ± 11.1 µM |  |  |  |  |  |  |
